According to publication PMC2195906 (The Journal of Experimental Medicine, 2001):
“Also recorded” adds a separate entry of the source.

Tests used:
[1] = biological target: T1, ANT (Rattus norvegicus, UniProt Q05962); test: Plasmon resonance; format: binding
T1 sequence (Q05962 1-298): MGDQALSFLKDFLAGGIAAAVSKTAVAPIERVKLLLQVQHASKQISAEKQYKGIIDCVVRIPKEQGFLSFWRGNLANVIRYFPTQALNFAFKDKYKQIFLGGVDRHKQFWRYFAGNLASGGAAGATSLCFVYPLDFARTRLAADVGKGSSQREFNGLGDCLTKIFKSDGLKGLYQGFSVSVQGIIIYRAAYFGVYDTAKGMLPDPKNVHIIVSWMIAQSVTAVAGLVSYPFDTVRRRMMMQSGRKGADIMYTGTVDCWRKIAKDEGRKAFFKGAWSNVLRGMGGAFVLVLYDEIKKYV

[2] = tested on: recombinant VDAC; test: Plasmon resonance: binding to recombinant VDAC; conditions: control experiments, VDAC concentrations up to 10 μM
[3] = tested on: ANT proteoliposomes; test: Binding of FITC-labeled Vpr52-96 to ANT proteoliposomes; parameters: species or system rat; conditions: FITC-labeled Vpr52-96, 30 min; Fig. 2 A; n = 3
How it was run: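 ANT was purified from rat heart mitochondria (Triton X-100 extraction, hydroxyapatite, then cation-exchange with a 0–1 M NaCl gradient) and reconstituted at 0.1 mg/ml into phosphatidylcholine/cardiolipin liposomes, then dialysed overnight at 4°C. Proteoliposomes were exposed 30 min to FITC-peptide in 125 mM sucrose/10 mM Hepes pH 7.4, ultracentrifuged (290,000 g, 45 min, 10°C) and read by flow cytometry. Inhibitors were preincubated and washed out; mean ± SD, n = 3.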

[4] = tested on: ANT proteoliposomes; test: Pore-opening assay: 4-MUP release from ANT proteoliposomes; format: biochemical, rat; conditions: peptides 1 μM, 60 min, Atr 200 μM = 100%, Fig. 2 C
How it was run: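 ANT purified from rat heart mitochondria, reconstituted into PC/cardiolipin liposomes, sonicated on ice with 1 mM 4-MUP/10 mM KCl, gel-filtered. Diluted in 10 mM Hepes, 125 mM saccharose pH 7.4, peptide 1 h RT; inhibitors added 30 min earlier. Alkaline phosphatase (0.5 mM MgCl2) 15 min 37°C, stopped at pH 10. 4-MU fluorescence 360/450 nm. Release = % of atractyloside response after untreated background subtraction; n = 3, SD.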

[5] = Pore-opening assay: plain liposomes; format: biochemical; conditions: 4-MUP loaded, data not shown
How it was run: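 Liposomes sonicated on ice with 1 mM 4-MUP and 10 mM KCl, then freed of unencapsulated probe on Sephadex G-25. Diluted in 10 mM Hepes, 125 mM saccharose pH 7.4 and exposed to inducers for 1 h at RT; inhibitors were added 30 min earlier. Alkaline phosphatase with 0.5 mM MgCl2 was added for 15 min at 37°C and stopped with EDTA buffer at pH 10. 4-MU fluorescence (360/450 nm) was expressed as % of the atractyloside response after subtracting untreated liposomes.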

[6] = biological target: T1, ANT; test: Planar lipid bilayers, single channel level, Vpr52-96 plus ANT; format: biochemical; conditions: Vpr52-96 plus ANT 0.4:1 nM, +115 mV; tip-dip technique
How it was run: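 Rat heart mitochondrial ANT, purified via subtilisin treatment, Triton X-100 solubilization, hydroxyapatite and SP column (0–1 M NaCl). Proteins held 30 min RT with 1 mM CaCl2, 40 μM atractyloside or control electrolyte, mixed with dried lipid (60 μg protein/mg lipid), detergent removed by beads. Tip-dip bilayers, symmetric 100 mM KCl, 2 mM MgCl2, 10 mM Hepes pH 7.4.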

[7] = Planar lipid bilayers, single channel level, Vpr52-96 without ANT; format: biochemical; conditions: <1 nM Vpr52-96
How it was run: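 Solvent-free planar bilayers formed by monolayer apposition on a 125-μm Teflon aperture, or by tip-dip on patch pipettes. Recording was in symmetric 100 mM KCl, 2 mM MgCl2, 10 mM Hepes pH 7.4, with Ag/AgCl electrodes under applied voltage. Bare membranes were first checked for electrical silence; peptide was added to the aqueous subphase after bilayer formation. Single-channel current traces show the most frequent events.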

[8] = tested on: purified mitochondria (respiratory control); test: Respiratory control; format: biochemical, mouse; conditions: 1 μM Vpr-derived peptides, 10 min
How it was run: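 Clark-electrode oxygraphy at 37°C in 0.3 M mannitol, 10 mM KCl, 5 mM MgCl2, 1 mg/ml BSA, 10 mM KH2PO4, pH 7.4. Purified mitochondria were pretreated 10 min with 1 μM peptide; succinate oxidation was followed with sequential ADP, oligomycin and CCCP additions. Mean of three determinations.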

[9] = tested on: purified mitochondria (respiratory chain); test: Polarography: succinate oxidation of purified mitochondria; format: biochemical, mouse; conditions: 1 μM Vpr52-96, 10 min pretreatment; Fig. 4 A
How it was run: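 Mouse liver mitochondria, pretreated 10 min with test peptide or untreated, held at 37°C in a Clark-electrode cell. Medium: 0.3 M mannitol, 10 mM KCl, 5 mM MgCl2, 1 mg/ml BSA, 10 mM KH2PO4, pH 7.4. Oxygen consumption traced on succinate with sequential ADP, oligomycin and CCCP additions.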

[10] = tested on: purified mitochondria, inner membrane; test: Respirometry: NADH-dependent oxygen consumption; format: biochemical, mouse
How it was run: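 Oxygen uptake was recorded by Clark electrode at 37°C (mannitol/KCl/MgCl2/BSA/KH2PO4 medium, pH 7.4) after 2 mM NADH and 1 μM peptide, with rotenone added to test sensitivity; rates are in nmol O2/min/mg protein. For inhibitor tests, mitochondria were pretreated 10 min with 0.8 μM Bcl-2 or 10 μM BA before succinate plus CCCP or NADH. In the kinetics, 15 μM cytochrome c oxidation was followed in parallel, with 100% set by 2.5 mM laurylmaltoside.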

[11] = tested on: purified mitochondria, outer membrane; test: Cytochrome c oxidation; format: biochemical, mouse; conditions: 15 μM cytochrome c; 100% by 2.5 mM laurylmaltoside; Fig. 5 B
How it was run: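 Mouse liver mitochondria exposed to test peptide, followed over time. Outer-membrane permeability read as spectrophotometric/spectrofluorometric oxidation of added reduced cytochrome c (15 μM) by cytochrome c oxidase. Maximal (100%) oxidation set by 2.5 mM laurylmaltoside; signal expressed as a percentage of this. Inner-membrane NADH oxidation (2 mM, oxygen consumption) tracked in parallel.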

[12] = tested on: purified mitochondria (cytochrome c release); test: Cytochrome c release immunodetected in supernatant of mitochondria; format: biochemical, mouse; conditions: 1 μM Vpr52-96; immunoblot; Fig. 5 C
How it was run: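 Mouse liver mitochondria treated with test peptide over a time course. Supernatants cleared by two spins (6,800 g 15 min; 20,000 g 1 h; both 4°C), stored at −80°C, and cytochrome c immunodetected with a mouse monoclonal antibody. In parallel, ΔΨm loss scored by flow cytometry with JC-1 as percent low-ΔΨm mitochondria.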

[13] = tested on: isolated mitochondria; test: Ultrastructure: swelling of isolated mitochondria; format: biochemical, mouse; conditions: for swollen mitochondria: control <5%
[14] = tested on: PTPC; conditions: cited from earlier work
[15] = tested on: recombinant Bcl-2; test: Plasmon resonance: interaction with recombinant Bcl-2; format: binding, human; conditions: surface plasmon resonance, control experiments

Compound	sensorgram: increase of binding as a function of time ([1]; plasmon resonance, association and dissociation phase, Fig. 1 A)	binding affinity for ANT (in words) ([1]; surface plasmon resonance, purified detergent-solubilized ANT)	specific binding to VDAC [2]	binding to ANT liposomes compared with protein-free liposomes [3]	permeabilization of ANT proteoliposomes [4]	effect on plain liposomes [5]	channel conductance, Vpr52-96 plus ANT [6] [pS]	channel formation at low doses without ANT [7]	effect on RC (in words) [8]	effect on respiration (succinate oxidation) [9]	NADH-dependent oxygen consumption (IM permeabilization to NADH) ([10]; 1 μM Vpr52-96, 2 mM NADH, Fig. 5 A)	time of maximal NADH oxidation after addition ([10]; Vpr52-96, 2 mM NADH, Fig. 5 B) [min]	access of cytochrome c to cytochrome c oxidase [11]	order of ΔΨm loss, inner MMP and cytochrome c release [12]	swollen mitochondria ([13]; 5 min after 3 μM Vpr52-96, X ± SEM, n = 3) [%]	swollen mitochondria ([13]; 15 min after 3 μM Vpr52-96) [%]	ultrastructural effect (in words) ([13]; Vpr52-96-treated mitochondria, Fig. 6 C)	action on PTPC and mitochondrial hallmarks of apoptosis [14]	interaction with recombinant Bcl-2 [15]
CC[C@H](C)[C@H](NC(=O)CNC(=O)[C@@H](NC(=O)[C@H](CCCNC(=N)N)NC(=O)[C@H](CO)NC(=O)[C@H](Cc1c[nH]cn1)NC(=O)[C@H](CCCNC(=N)N)NC(=O)[C@H](CS)NC(=O)CNC(=O)[C@@H](NC(=O)[C@H](CCCNC(=N)N)NC(=O)[C@H](Cc1ccccc1)NC(=O)[C@H](Cc1c[nH]cn1)NC(=O)[C@@H](NC(=O)[C@H](Cc1ccccc1)NC(=O)[C@H](CC(C)C)NC(=O)[C@H](CC(C)C)NC(=O)[C@H](CCC(N)=O)NC(=O)[C@H](CCC(N)=O)NC(=O)[C@H](CC(C)C)NC(=O)[C@@H](NC(=O)[C@H](CCCNC(=N)N)NC(=O)[C@@H](NC(=O)[C@H](CC(C)C)NC(=O)[C@H](C)NC(=O)[C@H](CCC(=O)O)NC(=O)[C@@H](NC(=O)CNC(=O)[C@@H](NC(=O)[C@H](Cc1c[nH]c2ccccc12)NC(=O)[C@@H](NC(=O)[C@@H](N)CC(=O)O)[C@@H](C)O)[C@@H](C)O)C(C)C)[C@@H](C)CC)[C@@H](C)CC)[C@@H](C)CC)[C@@H](C)CC)[C@@H](C)CC)C(=O)N[C@H](C(=O)N[C@@H](CCC(N)=O)C(=O)N[C@@H](CCC(N)=O)C(=O)N[C@@H](CCCNC(=N)N)C(=O)N[C@@H](CCCNC(=N)N)C(=O)N[C@H](C(=O)N[C@@H](CCCNC(=N)N)C(=O)N[C@@H](CC(N)=O)C(=O)NCC(=O)N[C@@H](C)C(=O)N[C@@H](CO)C(=O)N[C@@H](CCCCN)C(=O)N[C@@H](CO)C(=O)O)[C@@H](C)O)[C@@H](C)CC [Vpr52-96]	exhibits an increase of binding as a function of time and a positive signal at the start of the dissociation phase (off)	affinity in the nanomolar range	no specific binding	greatly facilitated in liposomes in which ANT has been reconstituted compared with protein-free liposomes	caused permeabilization of ANT proteoliposomes	had no effect on plain liposomes	190 ± 2	incapable of forming channels	gross deficiency in respiratory control	increased succinate oxidation preceding ADP addition and abolished both the inhibitory effect of oligomycin (a specific ATPase inhibitor) and the stimulatory effect of uncoupling by the protonophore CCCP; also recorded: not associated with a significant decrease of the oxidation rate; also recorded: adding cytochrome c to Vpr52-96–treated mitochondria oxidizing succinate did not stimulate the rate of oxygen uptake	prompted a significant, NADH-stimulated oxygen consumption	10	only induced a marginal access of cytochrome c to cytochrome c oxidase	the ΔΨm loss occurred before cytochrome c release can be detected by immunoblot; also recorded: causes inner MMP well before OM becomes permeable to cytochrome c	82 ± 4	99 ± 1	exhibited matrix swelling before OM rupture became apparent		
Vpr1-96: entire (full-length) Vpr protein									also reduced the RC values									act on the PTPC to induce all mitochondrial hallmarks of apoptosis, including ΔΨm loss and the release of cytochrome c and apoptosis-inducing factor (AIF)	
Vpr53-96: printed once; probably Vpr52-96																			found not to interact with recombinant Bcl-2
